Results taken from ChEMBL document CHEMBL4665734, “Optimization of globomycin analogs as novel gram-negative antibiotics” (Bioorg Med Chem Lett, 2020).
pEC50: −log10 of the molar value. ≈ marks a conversion by molar mass, not a printed value. Starred links: 1 amine or outer side, 2 acyl side, 3 side chain; linkers in the order of their positions; H or OH if unused. Non-standard residues stand in square brackets, D forms with d. Residues, ends and D or L forms follow the SMILES beside them. *: point of attachment. dAlaψ(CH2NBu)Nle = CCCC[C@@H](C(=O)[*:2])N(CCCC)C[C@@H](C)N[*:1]; X9 = CCCCCC[C@@H](OCCN[*:1])[C@@H](C)C(=O)[*:2]; Cyclobutyl(trans-3-NH2) = N[C@H]1C[C@H](*)C1; X4 = CCCCCCN(CCN[*:1])[C@@H](C)C(=O)[*:2]; aThr = C[C@H](O)[C@H](N)C(=O)O; NMeL = CN[C@@H](CC(C)C)C(=O)O; Chg = N[C@H](C(=O)O)C1CCCCC1; NMeNva = CCC[C@H](NC)C(=O)O; Dap = NC[C@H](N)C(=O)O

Experiments:
[1] = Protein binding in mouse plasma; format: ADME, cell-free; conditions: for fraction unbound: read-out: PPB (converted)
[2] = Stability of the compound in rat plasma assessed as parent compound remaining after 24 hrs; format: ADME, cell-free; conditions: read-out: Stabilty
Summary of the method: (§1)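 Test compound incubated for 24 hour in human, rat or mouse plasma. Stability is reported as the percentage of parent compound remaining.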

[3] = Protein binding in rat plasma; format: ADME, cell-free; conditions: for fraction unbound: read-out: PPB (converted)
[4] = Clearance in iv dosed mouse; format: ADME, organism-based; conditions: in vivo
[5] = Stability in mouse plasma assessed as esterase-mediated compound hydrolysis by measuring parent compound remaining after 6 hrs; format: ADME, cell-free; conditions: read-out: Stabilty
Summary of the method: (§2)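 Test compound incubated for 6 hour in human or mouse plasma. Stability is reported as the percentage of parent compound remaining.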

[6] = Stability of the compound in human plasma assessed as parent compound remaining after 24 hrs; format: ADME, cell-free; conditions: read-out: Stabilty; summary of the method: as §1
[7] = Lipophilicity, logD of the compound at pH 7.4; conditions: buffer, pH 7.4, logD
Acinetobacter baumannii = experiment: Inhibition of LspA in Acinetobacter baumannii assessed as inhibition of bacterial growth
Jurkat = experiment: Cytotoxicity against human Jurkat cells; format: cell-based
Summary of the method: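 Jurkat cell growth assay. Result reported as antiproliferative EC50.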

Klebsiella pneumoniae = experiment: Inhibition of LspA in Klebsiella pneumoniae assessed as inhibition of bacterial growth
[8] = Clearance in rat liver microsomes; format: ADME, Microsome
Summary of the method: (§3)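 Intrinsic clearance in rat or mouse liver microsomes, expressed in mL/min/kg.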

Pseudomonas aeruginosa = experiment: Inhibition of LspA in Pseudomonas aeruginosa assessed as inhibition of bacterial growth
[9] = Growth inhibition of Staphylococcus aureus USA300
[10] = Stability of the compound in mouse plasma assessed as parent compound remaining after 24 hrs; format: ADME, cell-free; conditions: read-out: Stabilty; summary of the method: as §1
Escherichia coli = experiment: Inhibition of LspA in Escherichia coli CFT073imp4213 harboring outer membrane-permeable mutant assessed as inhibition of bacterial growth
Summary of the method: (§4)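 Read-out is the minimum inhibitory concentration, reported in µM.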

Enterobacter cloacae = experiment: Inhibition of LspA in Enterobacter cloacae assessed as inhibition of bacterial growth
[11] = Clearance in mouse liver microsomes; format: ADME, Microsome; summary of the method: as §3
[12] = Half life in iv dosed mouse; format: ADME, organism-based; conditions: in vivo
Escherichia coli CFT073 = experiment: Inhibition of LspA in wild type Escherichia coli CFT073 assessed as inhibition of bacterial growth; summary of the method: as §4
[13] = Half life in iv dosed rat; format: ADME, organism-based; conditions: in vivo
[14] = Clearance in iv dosed rat; format: ADME, organism-based; conditions: in vivo
[15] = Stability of the compound in human plasma assessed as parent compound remaining after 6 hrs; format: ADME, cell-free; conditions: read-out: Stabilty; summary of the method: as §2
[16] = Stability of the compound in mouse plasma assessed as parent compound remaining after 6 hrs; format: ADME, cell-free; conditions: read-out: Stabilty; summary of the method: as §2

remaining at 24 h [2] [%]	remaining at 24 h [6] [%]	logD [7]	MIC (Acinetobacter baumannii) [µM]	MIC (Klebsiella pneumoniae) [µM]	CLhep predicted [8] [mL/min/kg]	MIC (Pseudomonas aeruginosa) [µM]	remaining at 24 h [10] [%]	CLhep predicted [11] [mL/min/kg]	fraction unbound [1]	half-life [13] [h]	fraction unbound [3]	clearance [14] [mL/min/kg]	SMILES	pEC50 (Jurkat)	MIC [9] [µM]	MIC (Escherichia coli) [µM]	MIC (Escherichia coli CFT073) [µM]	other results
60	110	1	> 100	100 (≈ 70.7 µg/mL)	26	> 100	95	34	0.03	1.6	0.043	8.7	CCCCCCN1CCNC(=O)[C@H](CO[C@H]2C[C@H](N)C2)NC(=O)[C@H](CN)NC(=O)[C@H](C2CCCCC2)NC(=O)[C@H](CC(C)C)N(C)C(=O)[C@@H]1C (cyclo([Chg][Dap]S(Cyclobutyl(trans-3-NH2))[X4][NMeL]))	< 4.00	100 (≈ 70.7 µg/mL)		6.3 (≈ 4.45 µg/mL)	
58	105	1.5	25 (≈ 18 µg/mL)	25 (≈ 18 µg/mL)	< 6.1	100 (≈ 72.1 µg/mL)	55	32	0.026	6.8	0.047	24	CCCC[C@H]1C(=O)N(C)[C@@H](CCC)C(=O)N[C@@H](C2CCCCC2)C(=O)N[C@@H](CN)C(=O)N[C@@H](CO[C@H]2C[C@H](N)C2)C(=O)N[C@H](C)CN1CCCC (cyclo([Chg][Dap]S(Cyclobutyl(trans-3-NH2))[dAlaψ(CH2NBu)Nle][NMeNva]))		50 (≈ 36.1 µg/mL)		6.3 (≈ 4.54 µg/mL)	
													CCCCCC[C@H]1OCCNC(=O)[C@H]([C@H](C)O)NC(=O)[C@H](CN)NC(=O)[C@H](C2CCCCC2)NC(=O)[C@H](CC(C)C)N(C)C(=O)[C@@H]1C (cyclo([Chg][Dap][aThr][X9][NMeL]))		100 (≈ 66.7 µg/mL)	0.14 (≈ 0.0934 µg/mL)	8.7 (≈ 5.8 µg/mL)	remaining at 6 h [15]: 99%; remaining at 6 h [16]: 96%

SMILES	remaining at 24 h [2] [%]	remaining at 24 h [6] [%]	logD [7]	MIC (Acinetobacter baumannii) [µM]	MIC (Klebsiella pneumoniae) [µM]	CLhep predicted [8] [mL/min/kg]	MIC (Pseudomonas aeruginosa) [µM]	remaining at 24 h [10] [%]	CLhep predicted [11] [mL/min/kg]	fraction unbound [1]	half-life [13] [h]	fraction unbound [3]	clearance [14] [mL/min/kg]	pEC50 (Jurkat)	MIC [9] [µM]	MIC (Escherichia coli) [µM]	MIC (Escherichia coli CFT073) [µM]	other results
CCCCCC[C@H]1OC(=O)CNC(=O)[C@H]([C@H](C)O)NC(=O)[C@H](CO)NC(=O)[C@H]([C@H](C)CC)NC(=O)[C@H](CC(C)C)N(C)C(=O)[C@@H]1C	1	100	3.1	> 100	> 100	37	> 100	2	81					< 4.30	> 100	0.25 (≈ 0.164 µg/mL)	44 (≈ 28.9 µg/mL)	Stabilty [1]: Unstable; Stabilty [3]: Unstable; clearance [4]: 286 mL/min/kg; remaining at 6 h [5]: 49%; MIC (Enterobacter cloacae): 100 µM (≈ 65.6 µg/mL); half-life [12]: 0.3 h
